Source: PubChem (several laboratories)
NPY Y2 blocker – antagonists of human neuropeptide Y receptor Y2; P49146; NPY-Y2 expressing cells, antagonist mode; 140,000 compounds, 0.99% hits; inhibition, % at 2.7 µM;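 note: 0% = vehicle with agonist challenge and 100% = reference antagonist with challenge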
NPY-Y1 antag – antagonists of human neuropeptide Y receptor Y1; AID 1040; HEK293-CNG Y1 cells, membrane potential fluorescence; NPY at EC95, then isoproterenol; inhibition, % at 3.6 µM; P25929; 200,000 compounds, 1% hits;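 active = inhibition above the campaign mean inhibition of all tested compounds plus 3 SD, cut at about 20% in these data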;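 note: 0% = DMSO wells given NPY plus isoproterenol and 100% = isoproterenol alone without NPY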
Target sequence (P25929 whole entry, looked up): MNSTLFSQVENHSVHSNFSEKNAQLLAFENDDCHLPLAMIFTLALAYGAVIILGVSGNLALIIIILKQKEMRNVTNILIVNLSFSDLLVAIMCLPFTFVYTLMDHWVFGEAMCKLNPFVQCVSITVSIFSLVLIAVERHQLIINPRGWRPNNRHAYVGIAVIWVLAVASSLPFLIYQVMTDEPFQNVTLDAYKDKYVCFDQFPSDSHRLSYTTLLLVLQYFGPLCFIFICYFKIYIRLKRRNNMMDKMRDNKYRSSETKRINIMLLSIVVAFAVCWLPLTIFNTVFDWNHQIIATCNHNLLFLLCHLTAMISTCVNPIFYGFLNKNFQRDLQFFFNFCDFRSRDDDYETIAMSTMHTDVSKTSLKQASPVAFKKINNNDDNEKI
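material = HEK293 cells with Y1 receptor plus CNG channel | also added = NPY 25 nM then isoproterenol 1 µM plus Ro 20-1724 25 µM | schedule = dye 3 h, compound 60 min room temperature, stimulation 45 min | measured by = membrane potential fluorescence | benchmarks = high control isoproterenol alone, low control NPY with isoproterenol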
Rad51 HR inh – Rad51 (human) homologous recombination inhibition; Q06609; hRad51 DNA strand exchange, fluorescence dequenching; inhibition, % at 10 µM; 200,000 compounds, 0.085% hits;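 active = inhibition above 40% at the single screening dose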;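 note: 0% = DMSO control wells and 100% = blanks with heterologous ssDNA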
Target sequence (Q06609 whole entry, looked up): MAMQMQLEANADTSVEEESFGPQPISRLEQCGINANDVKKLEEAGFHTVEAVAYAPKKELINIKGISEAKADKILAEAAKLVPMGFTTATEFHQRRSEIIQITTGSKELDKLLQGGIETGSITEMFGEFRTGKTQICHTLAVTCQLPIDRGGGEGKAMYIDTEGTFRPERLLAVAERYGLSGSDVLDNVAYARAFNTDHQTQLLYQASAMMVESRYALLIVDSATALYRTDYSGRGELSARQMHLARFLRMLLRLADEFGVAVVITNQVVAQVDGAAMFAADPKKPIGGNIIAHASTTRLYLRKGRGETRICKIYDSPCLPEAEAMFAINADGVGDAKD
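System: hRad51 filaments on single-stranded DNA; reagent: Fluorescein- and BHQ1-tagged 47-mer duplex; compound dosing: one concentration, 10 µM final; timing: filaments 15 min 37 °C, then compound 30 min; measured by: fluorescein emission 520 nm, excitation 485 nm; benchmarks: per-plate controls and blanks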
Measles CPE – protection of cells from measles virus; Measles virus-infected cells, CPE protection, absorbance; protection (pct of control), % at 4 µM; 140,000 compounds, 1.5% hits; AID 841; in the data active = protection mostly above about 24%, no sharp cut-off; inactive = mostly below about 26%
NPY-Y1 PAM-ag – human NPY-Y1 potentiation or agonism, primary screen; NPY-Y1 expressing cells, potentiator/agonist activation; P25929; 220,000 compounds, 0.37% hits; activation, % at 3.6 µM; in the data active = activation above about 33%, passing the limit was not always enough;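 note: cells stimulated with NPY at EC10 then isoproterenol at EC100; 0% = low agonist plus stimulus and 100% = saturating agonist plus stimulus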
NPY2 pot ag – potentiators or agonists of human neuropeptide Y receptor Y2; 220,000 compounds, 0.45% hits; activation, % at 3.6 µM; P49146; cells expressing NPY-Y2, potentiator/agonist read-out; in the data active = activation above about 27%;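 note: cells stimulated with NPY near EC25 plus isoproterenol at EC100; 0% = vehicle plus submaximal agonist and 100% = vehicle plus saturating agonist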
NPY-Y1 antag ct – human NPY-Y1 antagonism in NPY-Y2 counter-screen; AID 1256; inhibition, % at 3.6 µM; shares compounds with NPY Y2 blocker; 710 compounds, 19% hits; cell-based NPY-Y1 antagonism counterscreen; in the data active = inhibition above about 20%;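 note: cells challenged with NPY then isoproterenol with cAMP sensed through a CNG channel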
NPY-Y2 ant conf – human NPY-Y2 antagonism, confirmation; inhibition, % at 2.8 µM; AID 1257; HEK293 NPY-Y2 CNG channel, membrane potential fluorescence; shares compounds with NPY Y2 blocker; 710 compounds, 32% hits;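 active = mean inhibition of triplicate wells above the hit cutoff set in the primary screen, cut at about 17% in these data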;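 note: 0% = DMSO with NPY challenge and 100% = BIIE0246 high control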
NPY-Y1 ant conf – human NPY-Y1 antagonism, confirmation; inhibition, % at 3.6 µM; shares compounds with NPY-Y1 antag; HEK293-CNG NPY-Y1, membrane potential fluorescence, cAMP; NPY challenge against isoproterenol-raised cAMP; AID 1254; 1,200 compounds, 21% hits; in the data active = inhibition above about 20%;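 note: 0% = vehicle with agonist plus stimulus and 100% = stimulus alone without agonist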
NPY-Y2 antag ct – human NPY-Y2 antagonism in NPY-Y1 counter-screen; shares compounds with NPY-Y1 antag; HEK293 NPY-Y2 CNG membrane potential fluorescence; cells given NPY, then isoproterenol; inhibition, % at 3.6 µM; 1,200 compounds, 28% hits;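 note: 0% = DMSO with agonist challenge and 100% = reference antagonist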
NPY-Y1 pot conf – confirmation of human NPY-Y1 receptor potentiators or agonists; cell-based NPY-Y1 potentiator/agonist assay; shares compounds with NPY-Y1 PAM-ag; activation, % at 3.6 µM; 280 compounds, 20% hits; in the data active = activation above about 45%;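 note: cells challenged with NPY at its EC10 plus isoproterenol stimulus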
NPY-Y2 counter – potentiates or activates NPY-Y2, counter-screen for NPY-Y1 hits. shares compounds with NPY-Y1 PAM-ag. activation, % at 3.6 µM. 280 compounds, 20% hits. HEK293-CNG cells, membrane-potential fluorescence (FLIPR), 1536-well; in the data active = activation above about 33%
NPY-Y1 agonist – activates human NPY-Y1, counter-screen for NPY-Y1 potentiators; AID 1697; HEK293 Y1-CNGC, membrane potential fluorescence, agonist mode; activation, % at 3.6 µM; shares compounds with NPY-Y1 PAM-ag; 280 compounds, 50% hits;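 active = percent activation above the mean of DMSO-only control wells plus 3 SD of those wells, cut at about 18% in these data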;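 note: cells challenged with isoproterenol plus Ro 20-1724 with no NPY in test wells; Y1 agonism lowers isoproterenol-driven cAMP and reduces probe fluorescence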
NPY-Y2 agonist – counter-screen for NPY-Y1 potentiators or agonists: agonists of NPY-Y2. shares compounds with NPY-Y1 PAM-ag. HEK293 Y2-CNGC, membrane potential fluorescence, agonist mode. activation, % at 3.6 µM. 280 compounds, 67% hits. AID 1698;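 active = activation above the solvent-only control wells' mean plus 3 SD, cut at about 11% in these data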;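 note: 0% = DMSO with isoproterenol and 100% = 40 nM NPY maximal response; agonism lowers cAMP so well fluorescence drops in active wells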
CNGC counter – blocks cyclic nucleotide gated channel in NPY-Y1 counter-screen. shares compounds with NPY-Y1 PAM-ag. HEK293-CNG parental, isoproterenol cAMP, membrane potential fluorescence. inhibition, % at 3.6 µM. 280 compounds, 42% hits;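 active = inhibition above the mean of stimulated solvent-only control wells plus 3 SD, cut at about 22% in these data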;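 note: 0% = isoproterenol-stimulated DMSO wells and 100% = unstimulated DMSO wells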
NPY-Y2 confirm – human NPY-Y2 potentiation or agonism, confirmation; shares compounds with NPY2 pot ag; cell-based NPY-Y2 potentiator/agonist assay; activation, % at 3.6 µM; 450 compounds, 20% hits; AID 1539; in the data active = activation above about 33%
NPY-Y1 counter – NPY-Y1 potentiation or agonism as NPY-Y2 counter-screen; shares compounds with NPY2 pot ag; Y1 HEK293-CNG cells, membrane potential fluorescence; activation, % at 3.6 µM; 450 compounds, 20% hits; in the data active = activation above about 45%;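 note: cells stimulated with submaximal NPY then isoproterenol with phosphodiesterase inhibitor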
NPY-Y1 ag 2 – counter-screen for NPY-Y2 potentiators: agonists of human NPY-Y1 | AID 1702 | HEK293 Y1-CNGC, membrane potential fluorescence, agonism | shares compounds with NPY2 pot ag | 450 compounds, 37% hits | activation, % at 3.6 µM;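 active = activation above the mean of DMSO-only control wells plus 3 SD, cut at about 18% in these data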;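 note: cells stimulated with 1 µM isoproterenol plus the PDE inhibitor Ro 20-1724; 0% = isoproterenol with DMSO and no NPY and 100% = 40 nM NPY; Y1 agonists lower the membrane potential dye signal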
CNGC inh – blocks CNG channel activity, counter-screen for NPY-Y2 potentiators; AID 1703; HEK293-CNG parental, isoproterenol cAMP, membrane potential fluorescence; 450 compounds, 32% hits; shares compounds with NPY2 pot ag; inhibition, % at 3.6 µM;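 active = inhibition above the control-well mean plus 3 SD of those wells, cut at about 22% in these data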;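 note: 0% = DMSO with isoproterenol and 100% = DMSO without isoproterenol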
Y2 agonist ctr – counter-screen for NPY-Y2 potentiators: agonists of human NPY-Y2 | HEK293 Y2/CNGC cells, membrane potential fluorescence, agonist mode | shares compounds with NPY2 pot ag | 450 compounds, 56% hits | activation, % at 3.6 µM;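 active = activation above the mean of solvent-only control wells plus 3 SD, cut at about 10% in these data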;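 note: cells stimulated by isoproterenol with no NPY added so direct agonism is tested; 0% = DMSO with isoproterenol alone and 100% = NPY at EC100 plus isoproterenol; agonism lowers probe fluorescence through less cAMP and CNG channel opening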
Numbers without * were called inactive; x = not tested or not shown. Only some compounds are listed: those with a hit (about 2.8% of all), similar ones and a draw of the others. Cut-off read from the data, not from the text of the source, unless noted: active = inhibition above about 17%; inactive = the rest.

SMILES	NPY Y2 blocker	NPY-Y1 antag	Rad51 HR inh	Measles CPE	NPY-Y1 PAM-ag	NPY2 pot ag	others
NC(=O)c1ccc(N=Nc2c(O)[nH]c(=O)[nH]c2=O)cc1	-1.0	-3.5	-59.5	25.3	-21.3	8.0
O=C(N=Nc1c(O)[nH]c(=O)[nH]c1=O)C1COc2cc3ccccc3cc2O1 (stereo not given)	x	25.3*	-0.8	x	-12.8	-12.5	NPY-Y1 ant conf=8.7;NPY-Y2 antag ct=7.5
Cc1ccc2c(c1)C1CN(C)CCC1N2C(=O)c1cn(-c2ccccc2)nc1-c1ccccc1 (stereo not given)	x	69.8*	1.5	x	-36.5	-18.3	NPY-Y1 ant conf=19.9;NPY-Y2 antag ct=24.9*
CN(C=O)CP(=O)(O)CN(C)C=O	-2.8	-5.4	2.9	29.8	-5.3	-6.5
COc1ccccc1[As](=O)(O)CC(O)COc1ccc(Cl)cc1Cl (stereo not given)	x	x	23.4	x	-21.9	-26.1
O=C(Nc1ccc(F)cc1)c1c(O)c2c(n(Cc3ccccc3)c1=O)CCCC2	2.1	-3.5	x	2.4	-1.3	2.5
Cc1ccc(C2C(S(C)(=O)=O)=C(O)C(=O)N2c2ccccc2)cc1 (stereo not given) (tested in a mixture with another compound)	0.4	7.6	1.8	2.9	6.8	9.0
CCNC(=O)[C@H]1O[C@@H](n2cnc3c(N)ncnc32)[C@H](O)[C@@H]1O	x	145.1*	-7.3	x	-21.3	-53.0	NPY-Y1 ant conf=118.3*;NPY-Y2 antag ct=104.9*
O=C(NC(C(Cl)Cl)N1CCOCC1)c1ccccc1 (stereo not given)	x	-0.2	9.7	x	8.8	4.3
CCOC(=O)C1(c2ccccc2)CCN(CCC(C#N)(c2ccccc2)c2ccccc2)CC1	x	x	-4.1	x	x	x
O=c1[nH]c(=O)n(CCc2ccccc2)c(O)c1C=NC1CC1	x	x	x	x	-6.9	73.2*	NPY-Y2 confirm=-0.5;NPY-Y1 counter=0.3;NPY-Y1 ag 2=-2.6;CNGC inh=2.8;Y2 agonist ctr=-2.8
COC(=O)[C@@H]1C[C@@]1(C)[C@@H](NP(=O)(c1ccccc1)c1ccccc1)c1ccccc1	16.6	30.5*	-11.1	6.0	-14.0	-0.2	NPY-Y1 ant conf=18.3;NPY-Y2 antag ct=9.6
CN(C)CCCN=Cc1c(O)n(CCc2ccccc2)c(=O)[nH]c1=O	-0.4	0.9	-19.5	8.3	14.7	2.6
C=CCNC(=S)Nc1ccc(OC(=O)Nc2ccc(Cl)c(Cl)c2)cc1	x	x	x	x	12.0	83.5*	NPY-Y2 confirm=9.6;NPY-Y1 counter=6.6;NPY-Y1 ag 2=2.2;CNGC inh=9.3;Y2 agonist ctr=9.8
O=C(Nc1ccncc1)c1cccn(Cc2ccccc2)c1=O	x	-4.0	2.6	x	20.3	34.3*	NPY-Y2 confirm=2.4;NPY-Y1 counter=-33.0;NPY-Y1 ag 2=-24.6;CNGC inh=-14.6;Y2 agonist ctr=-9.9
CCOP(=O)(OCC)C(O)c1ccc2c(c1)OCO2 (stereo not given)	x	x	4.9	x	-3.3	2.2
CNCC(O)c1cccc(OC(=O)c2ccccc2C)c1 (stereo not given)	9.5	22.4*	x	4.0	-30.1	6.5	NPY-Y1 ant conf=3.3;NPY-Y2 antag ct=5.8
CN1CCN(c2ccc3c(c2)S(=O)(=O)c2ccccc2C3=O)CC1	x	x	-7.1	x	x	x
COC(=O)C1=C(c2ccc(S(C)(=O)=O)cc2)C[C@@H]2CC[C@H]1N2C(=O)NCCS(C)=O (stereo not given in full)	x	x	3.4	x	x	x
O=C(Nc1cccnc1)c1c(O)c2c(n(Cc3ccccc3)c1=O)CCCC2	18.8*	3.6	-7.7	15.5	5.4	12.2	NPY-Y1 antag ct=1.0;NPY-Y2 ant conf=4.0
CN1CCN(c2cccc3c2C(=O)c2ccccc2C3=O)CC1	-1.6	-5.2	-6.2	7.5	22.8	33.3*	NPY-Y2 confirm=29.0;NPY-Y1 counter=33.2;NPY-Y1 ag 2=17.8*;CNGC inh=24.2*;Y2 agonist ctr=32.7*
CCC(=NCc1ccc(F)cc1)c1c(O)n(C)c(=O)n(C)c1=O	2.9	4.5	-4.5	6.0	37.3*	-0.3	NPY-Y1 pot conf=-21.5;NPY-Y2 counter=-12.6;NPY-Y1 agonist=-24.3;NPY-Y2 agonist=-8.7;CNGC counter=-16.0
CCOC(=O)C1(CCOc2ccccc2)CCN(C2Cc3ccccc3C2)CC1	x	2.4	9.5	x	-6.5	-0.9
COP(=O)(CC(=O)O)c1ccccc1 (stereo not given)	-0.2	1.6	4.7	6.9	25.9	6.4
O=C(c1ccco1)c1cn(Cc2ccc(Cl)cc2)c2ccccc12	17.0	32.7*	-8.6	2.2	-64.5	-25.9	NPY-Y1 ant conf=20.4*;NPY-Y2 antag ct=15.5
Cc1ccc2c(c1)C1CN(C)CCC1N2C(=O)c1cccnc1Cl (stereo not given)	x	x	-9.8	x	14.9	-2.0
